Most compounds without a hit are left out; they make up all but 2.2% or so of the library.
EBV gp42 inh – Epstein-Barr virus gp42 inhibitors, primary screen, biochemical, uHTS, fluorescence polarization | AID 1085, 2008 | 220,000 compounds, 0.42% hits | Fluorescence polarization binding assay, mP read-out | inhibition, % (tested at 21.74 µM) | Glycoprotein 42 (Epstein-Barr virus (strain AG876)), Q1HVG2; in the data active = inhibition above about 50%
Target sequence (Q1HVG2 whole entry, looked up): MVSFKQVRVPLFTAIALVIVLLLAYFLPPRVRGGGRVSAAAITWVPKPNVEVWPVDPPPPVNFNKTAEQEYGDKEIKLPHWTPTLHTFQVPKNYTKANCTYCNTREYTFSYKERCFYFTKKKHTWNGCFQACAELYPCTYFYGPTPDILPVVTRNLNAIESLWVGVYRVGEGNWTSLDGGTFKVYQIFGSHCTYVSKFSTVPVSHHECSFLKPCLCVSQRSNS
Mcl1-Noxa inh – Mcl-1/Noxa binding inhibitors, primary screen, biochemical, TR-FRET, 1536-well | Induced myeloid leukemia cell differentiation protein Mcl-1 (Homo sapiens), Q07820 | TR-FRET Mcl-1/Noxa peptide binding, 2 h | inhibition, % at 21.7 µM | 220,000 compounds, 1.5% hits | AID 1022, 2008;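 active = compounds that cut the protein-peptide binding signal by more than 50% relative to plate controls in a single-dose test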;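 note: His-tagged Mcl-1 with rhodamine Noxa BH3 peptide and terbium anti-His antibody; 0% = Mcl-1 plus Noxa peptide wells and 100% = peptide-only wells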
Mcl1-Bid inh – Mcl-1/Bid binding inhibitors, primary screen, biochemical, TR-FRET, 1536-well | TR-FRET Mcl-1/Bid-Dy647 peptide binding | inhibition, % at 21.7 µM | 220,000 compounds, 0.97% hits;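 active = compounds that cut the binding signal by more than half at the single screening dose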;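 note: His-tagged Mcl-1 with europium anti-His antibody binding Bid BH3 peptide; 0% = Mcl-1 plus peptide wells and 100% = peptide-only wells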
Mcl-1 Bim block – inhibitors of Bim peptide binding to Mcl-1, primary screen, biochemical, bead-based flow cytometry, multiplex; 190,000 compounds, 0.1% hits; AID 1009, 2008; Induced myeloid leukemia cell differentiation protein Mcl-1 (Homo sapiens), Q07820; inhibition, % at 10 µM; Bim peptide-Mcl-1 binding; in the data active = inhibition above about 40%;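 note: 0% = no compound tracer wells and 100% = peptide blocker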
MCL1-BIM inh – inhibitors of MCL1 binding to BIM-BH3, primary screen, biochemical, fluorescence polarization. Induced myeloid leukemia cell differentiation protein Mcl-1 (Homo sapiens), Q07820. GST-MCL1 / FITC-Bim-BH3 fluorescence polarization. inhibition, % at 10.9 µM. 320,000 compounds, 0.68% hits;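 active = inhibition above the mean inhibition of all tested compounds plus 3 SD, set per campaign, cut at about 40% in these data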;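 note: 0% = DMSO wells and 100% = unlabeled Bim-BH3 peptide control; higher means more loss of mP so more displacement of Bim peptide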
RBBP9 inh – human RBBP9 inhibitors, primary screen, biochemical, fluorescence polarization, FP-Rh probe, HTS; inhibition, % at 7.94 µM; AID 1515, 2009; 220,000 compounds, 0.2% hits; recombinant RBBP9;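 active = inhibition above the campaign mean of all tested compounds plus 3 SD, cut at about 14% in these data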;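 note: plate controls were DMSO wells with RBBP9 for no effect and wells lacking RBBP9 protein for full effect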
Target sequence (O75884 whole entry, looked up): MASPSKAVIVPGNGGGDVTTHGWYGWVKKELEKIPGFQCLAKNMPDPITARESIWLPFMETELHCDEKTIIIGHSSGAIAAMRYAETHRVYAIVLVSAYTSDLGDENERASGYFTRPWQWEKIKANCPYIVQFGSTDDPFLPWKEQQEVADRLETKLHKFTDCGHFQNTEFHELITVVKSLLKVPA
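Controls: DMSO-treated enzyme wells and wells lacking RBBP9 | Material: RBBP9 protein | Technique: Fluorescence polarization | Replication: Single well per compound, no replicates | Buffer or medium: Tris-NaCl-Pluronic buffer, pH 8.0 | Timing: 30 min compound preincubation, 45 min probe labeling, 25 °C | Read-out basis: Percent inhibition from mP, scaled between DMSO and no-protein wells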
Starred values were filed as active, the others as inactive; . = no result given.

SMILES	EBV gp42 inh	Mcl1-Noxa inh	Mcl1-Bid inh	Mcl-1 Bim block	MCL1-BIM inh	RBBP9 inh
O=C(NC1CC1)c1cc(-c2ccco2)nc2ccccc12	84*	105*	39	.	.	0
Cc1cccc(C)c1-n1cccc1/C=C1/C(=N)N2C(=NC1=O)SN=C2S(C)(=O)=O	10	22	19	0	15	-8
Cc1ccc(C(=O)C2C(c3cccs3)NC(=O)NC2(O)C(F)(F)F)cc1 (configuration not stated)	-6	12	63*	-3	2	3
CCOC(=O)c1sc(NC(=O)CSc2nnc(-c3ccco3)n2CC)c(C(=O)OCC)c1C	-14	64*	6	-3	9	5
CN1CCC23c4ccccc4NC1C21CCN(C)C3Nc2ccccc21	.	.	.	.	-1	.
O=C1CN(C(=O)CCN2CCOCC2)C(c2ccccc2)c2cc(Br)ccc2N1 (configuration not stated)	-17	15	-25	44*	1	-12
CC1=C(C#N)C(=O)N(C2CCS(=O)(=O)C2)C(=O)/C1=C\c1ccco1 (configuration not stated)	124*	110*	60*	.	105*	7
CCOC(=O)/C(C#N)=C\c1cc(C)n(-c2ccccc2)c1C	-7	4	-25	-7	-5	-2
COc1ccc(/C(C)=N/NC(=O)CN(c2ccc(OC)cc2)S(=O)(=O)c2ccccc2)cc1	.	.	.	.	-4	.
O=C(Cn1sc2ccccc2c1=O)NC12CC3CC(CC(C3)C1)C2	-29	53*	32	-15	39	-11
Cc1ccc(-c2nc(Nc3ccc(N4CCOCC4)cc3)c3ccccc3n2)cc1	-15	64*	-52	.	25	11
CCOCCCNC(=O)c1ccc(C2SCC(=O)N2Cc2ccccc2)cc1 (configuration not stated)	.	.	.	.	-6	.
O=C(CN1C(=O)NC2(CCCCCCC2)C1=O)N1CCc2ccccc2C1	-25	3	-4	0	-4	-6
Cn1ccc(-c2ccccc2)n1	-4	4	-8	-4	5	-7
CC1(O)C(=O)C=C2C=C(C3CC3)OC=C2C1=O (configuration not stated)	.	.	.	.	31	.
O=C(N/N=C/c1cc2cc3c(cc2nc1Cl)OCO3)c1ccncc1	-19	-2	-4	.	-1	5
COc1cc(O)oc1C=Nc1ccc(C(F)(F)F)cc1	-1	64*	-46	-2	-5	10
COCCNc1ncnc2c1[nH]c1ccccc12	-20	-4	-13	.	-3	3
CCC(=O)Nc1ccc2ccccc2c1	-15	-4	-15	-7	-6	-7
CN1CCN(c2ccccc2NC(=O)c2ccc(-c3ccc(Cl)cc3Cl)o2)CC1	-7	65*	-19	1	-3	-4
COc1ccccc1CNC(=O)CNCC1CCCO1 (configuration not stated)	-10	15	50*	0	1	-9
C=CCc1c(C)nc(SCCC)[nH]c1=O	-9	98*	3	-3	-4	-9
O=C(/C=C/c1ccco1)NC(=S)Nc1cccc(-c2nc3ccccc3o2)c1	-35	.	65*	0	-2	-32
Cc1ccc(C(=O)NCC(=O)OC(C)C(=O)Nc2ccc(N(C)C)cc2)cc1C (configuration not stated)	-1	71*	-60	1	-2	-10
O=C1CCCN1CCCNc1ncnc2c1[nH]c1ccc(Cl)cc12	3	11	-3	-1	2	3
O=C1NC(c2ccc(-c3ccccc3[N+](=O)[O-])o2)C(C(=O)c2ccc(F)cc2)C(O)(C(F)(F)F)N1 (configuration not stated)	21	55*	-3	-2	0	6
Cc1ccc(/C=N/Nc2cccc3cccnc23)c(O)c1	-14	19	-37	-6	8	-3
CCN(CC)S(=O)(=O)c1ccc2c(c1)N(CC(=O)NCc1ccccn1)C(=O)CO2	-13	27	-11	.	10	-12
